The target in series [1] is Glutamate receptor ionotropic, NMDA 2A (Rattus norvegicus) (UniProt Q00959). The experiment in a line: Positive allosteric modulation of rat GluN2A expressed in Xenopus laevis oocytes assessed as potentiation of L-glutamate/glycine-induced current response at holding potential -60 mV by two-electrode voltage clamp method relative to L-glutamate/glycine. Format: cell-based. Details: concentration or dose not given beside the values. The gist of the method: (§1)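 Oocytes injected with GluN1a plus GluN2A, 2B, 2C or 2D RNA (1:1–3 molar, 15–30 ng total) and kept in ND-96 at 17°C for 1–5 days. TEVC at −60 mV in HEPES-buffered NaCl/KCl/BaCl2 saline, pH 7.4. […] Curves were fitted to give EC50/IC50 and maximal potentiation or inhibition, mean ± s.e.m.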
For orientation: In two-electrode clamp one electrode senses voltage and the other passes current.

Series [2] concerns the target Glutamate receptor ionotropic, NMDA 2B (Rattus norvegicus) (UniProt Q00960). The experiment in a line: Positive allosteric modulation of rat GluN2B expressed in Xenopus laevis oocytes assessed as potentiation of L-glutamate/glycine-induced current response at holding potential -60 mV by two-electrode voltage clamp method relative to L-glutamate/glycine. Format: cell-based. The essentials: as §1

Series [3] in a line: Solubility of the compound at 100 uM. It counts as physicochemical. The gist of the method: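 Compounds were inspected for visible precipitation at the concentrations used in the oocyte assays.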
Series [4] concerns the target Glutamate receptor ionotropic, NMDA 2B (Rattus norvegicus) (UniProt Q00960). The experiment in a line: Allosteric modulation of rat GluN2B expressed in Xenopus laevis oocytes assessed as L-glutamate/glycine-induced current response at 100 uM at holding potential -60 mV by two-electrode voltage clamp method relative to L-glutamate/glycine. It counts as cell-based. The gist of the method:
(§2)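 GluN1a with one GluN2 subunit; RNAs mixed 1:1–3 molar, 15–30 ng total injected into Xenopus oocytes, which were held in ND-96 at 17°C for 1–5 days. TEVC at −60 mV in 116 mM NaCl, 2 mM KCl, 0.3 mM BaCl2, 5 mM HEPES, pH 7.4. […] Reported as % of agonist-alone response, mean ± s.e.m., n≥4.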

Series [5] addresses T1, Ionotropic glutamate receptor NMDA 1/2D (Rattus norvegicus, UniProt P35439+Q62645). The experiment in a line: Positive allosteric modulation of rat GluN1/GluN2D expressed in Xenopus laevis oocytes assessed as potentiation of L-glutamate/glycine-induced current response at holding potential -60 mV by two-electrode voltage clamp method. Format: cell-based. The gist of the method:
as §1

Series [6] has as its target Glutamate receptor ionotropic, NMDA 2D (Rattus norvegicus) (UniProt Q62645). The experiment in a line: Allosteric modulation of rat GluN2D expressed in Xenopus laevis oocytes assessed as L-glutamate/glycine-induced current response at 100 uM at holding potential -60 mV by two-electrode voltage clamp method relative to L-glutamate/glycine. Format: cell-based. The essentials:
as §2

The target of series [7] is Glutamate receptor ionotropic, NMDA 2C (Rattus norvegicus) (UniProt Q00961). Description: Agonist activity at rat GluN2C expressed in Xenopus laevis oocytes assessed effect on current response at holding potential -60 mV by two-electrode voltage clamp method relative to L-glutamate/glycine. Format: cell-based. The essentials:
as §2

Series [8] shares this target. The experiment in a line: Positive allosteric modulation of rat GluN2C expressed in Xenopus laevis oocytes assessed as potentiation of L-glutamate/glycine-induced current response at holding potential -60 mV by two-electrode voltage clamp method relative to L-glutamate/glycine. Format: cell-based. Also on record: concentration or dose not given beside the values. The gist of the method:
as §1

Series [9] deals with Glutamate receptor ionotropic, NMDA 2B (Rattus norvegicus) (UniProt Q00960). Description: Agonist activity at rat GluN2B expressed in Xenopus laevis oocytes assessed as effect on current response at holding potential -60 mV by two-electrode voltage clamp method relative to L-glutamate/glycine. It counts as cell-based. The gist of the method: as §2
Series [10] deals with Glutamate receptor ionotropic, NMDA 2A (Rattus norvegicus) (UniProt Q00959). The experiment in a line: Allosteric modulation of rat GluN2A expressed in Xenopus laevis oocytes assessed as L-glutamate/glycine-induced current response at 100 uM at holding potential -60 mV by two-electrode voltage clamp method relative to L-glutamate/glycine. Format: cell-based. The essentials: as §2

Series [11] concerns the target T2, Glutamate NMDA receptor; Grin1/Grin2a (Rattus norvegicus, UniProt P35439+Q00959). Description: Positive allosteric modulation of rat GluN1/GluN2A expressed in Xenopus laevis oocytes assessed as potentiation of L-glutamate/glycine-induced current response at holding potential -60 mV by two-electrode voltage clamp method. Format: cell-based. The essentials:
as §1

In series [12] the target is Glutamate receptor ionotropic, NMDA 2C (Rattus norvegicus) (UniProt Q00961). The experiment in a line: Allosteric modulation of rat GluN2C expressed in Xenopus laevis oocytes assessed as L-glutamate/glycine-induced current response at 100 uM at holding potential -60 mV by two-electrode voltage clamp method relative to L-glutamate/glycine. Format: cell-based. The gist of the method:
as §2

Series [13] has as its target Glutamate receptor ionotropic, NMDA 2D (Rattus norvegicus) (UniProt Q62645). The experiment in a line: Agonist activity at rat GluN2D expressed in Xenopus laevis oocytes assessed as effect on current response at holding potential -60 mV by two-electrode voltage clamp method relative to L-glutamate/glycine. Format: cell-based. The gist of the method: as §2
Series [14] shares this target. The experiment in a line: Positive allosteric modulation of rat GluN2D expressed in Xenopus laevis oocytes assessed as potentiation of L-glutamate/glycine-induced current response at holding potential -60 mV by two-electrode voltage clamp method relative to L-glutamate/glycine. It counts as cell-based. Details: concentration or dose not given beside the values. The gist of the method:
as §1

Series [15] has as its target T3, Glutamate NMDA receptor; Grin1/Grin2b (Rattus norvegicus, UniProt P35439+Q00960). Description: Positive allosteric modulation of rat GluN1/GluN2B expressed in Xenopus laevis oocytes assessed as potentiation of L-glutamate/glycine-induced current response at holding potential -60 mV by two-electrode voltage clamp method. It counts as cell-based. The essentials:
as §1

Series [16] has as its target T4, Glutamate NMDA receptor; Grin1/Grin2c (Rattus norvegicus, UniProt P35439+Q00961). The experiment in a line: Positive allosteric modulation of rat GluN1/GluN2C expressed in Xenopus laevis oocytes assessed as potentiation of L-glutamate/glycine-induced current response at holding potential -60 mV by two-electrode voltage clamp method. It counts as cell-based. The gist of the method:
as §1

The target in series [17] is Glutamate receptor ionotropic, NMDA 2A (Rattus norvegicus) (UniProt Q00959). Description: Agonist activity at rat GluN2A expressed in Xenopus laevis oocytes assessed effect on current response at holding potential -60 mV by two-electrode voltage clamp method relative to L-glutamate/glycine. It counts as cell-based. The essentials:
as §2

Series [18] addresses Glutamate NMDA receptor; Grin1/Grin2a (Rattus norvegicus) (UniProt P35439+Q00959). The experiment in a line: Negative allosteric modulation of rat GluN1/GluN2A expressed in Xenopus laevis oocytes assessed as inhibition of L-glutamate/glycine-induced current response at holding potential -60 mV by two-electrode voltage clamp method relative to untreated control. Format: cell-based. Details: concentration or dose not given beside the values. The gist of the method: as §1

The target in series [19] is Glutamate NMDA receptor; Grin1/Grin2b (Rattus norvegicus) (UniProt P35439+Q00960). Description: Negative allosteric modulation of rat GluN1/GluN2B expressed in Xenopus laevis oocytes assessed as inhibition of L-glutamate/glycine-induced current response at holding potential -60 mV by two-electrode voltage clamp method relative to untreated control. Format: cell-based. Also on record: concentration or dose not given beside the values. The gist of the method: as §1

Series [20] addresses Glutamate NMDA receptor; Grin1/Grin2c (Rattus norvegicus) (UniProt P35439+Q00961). The experiment in a line: Negative allosteric modulation of rat GluN1/GluN2C expressed in Xenopus laevis oocytes assessed as inhibition of L-glutamate/glycine-induced current response at holding potential -60 mV by two-electrode voltage clamp method relative to untreated control. It counts as cell-based. Details: concentration or dose not given beside the values. The gist of the method:
as §1

Series [21] concerns the target T1, Ionotropic glutamate receptor NMDA 1/2D. Description: Negative allosteric modulation of rat GluN1/GluN2D expressed in Xenopus laevis oocytes assessed as inhibition of L-glutamate/glycine-induced current response at holding potential -60 mV by two-electrode voltage clamp method. It counts as cell-based. The gist of the method:
as §1

Series [22] addresses T3, Glutamate NMDA receptor; Grin1/Grin2b. Description: Negative allosteric modulation of rat GluN1/GluN2B expressed in Xenopus laevis oocytes assessed as inhibition of L-glutamate/glycine-induced current response at holding potential -60 mV by two-electrode voltage clamp method. Format: cell-based. The essentials: as §1
Series [23] concerns the target T4, Glutamate NMDA receptor; Grin1/Grin2c. The experiment in a line: Negative allosteric modulation of rat GluN1/GluN2C expressed in Xenopus laevis oocytes assessed as inhibition of L-glutamate/glycine-induced current response at holding potential -60 mV by two-electrode voltage clamp method. Format: cell-based. The gist of the method:
as §1

In series [24] the target is Ionotropic glutamate receptor NMDA 1/2D (Rattus norvegicus) (UniProt P35439+Q62645). The experiment in a line: Negative allosteric modulation of rat GluN1/GluN2D expressed in Xenopus laevis oocytes assessed as inhibition of L-glutamate/glycine-induced current response at holding potential -60 mV by two-electrode voltage clamp method relative to untreated control. Format: cell-based. Details: concentration or dose not given beside the values. The essentials: as §1

The target of series [25] is T2, Glutamate NMDA receptor; Grin1/Grin2a. The experiment in a line: Negative allosteric modulation of rat GluN1/GluN2A expressed in Xenopus laevis oocytes assessed as inhibition of L-glutamate/glycine-induced current response at holding potential -60 mV by two-electrode voltage clamp method. It counts as cell-based. The gist of the method: as §1

Active and inactive are the calls of the source. No cut-off for these calls is given here.

On to `CC(C)CCC(C)c1ccc2cc(C(=O)O)ccc2c1` (racemic), for which the Activity in series [1] is 277%; in series [2], 192%; in [4], 225%; in series [6] it was 317%; in [8], 263%; in series [10], 281%. Moreover, the Activity in [12] worked out at 337%; in series [14], 240%. In series [3], the solubility result is given as “Soluble”. Further, the EC50 in series [5] was found to be 30.6 µM; in series [11] it was 39.4 µM; in [15], 25 µM; in series [16], 36.2 µM. Moreover, the result in series [7], in series [9], in [13] and in [17] was inactive.
Consider `CC(C)CCCc1ccc2cc(C(=O)O)ccc2c1`, for which the Activity in [1] turned out to be 68.6%; in series [2], 102%; in series [4], 171%; in series [6], 207%; in series [8], 117%; in series [10], 171%. Also, the Activity amounted to 192% in series [12] and 88.4% in series [14]. Moreover, in series [3], the solubility result is “Soluble”. Moreover, the EC50 in [5] amounted to 28.9 µM; in series [11], 28 µM; in series [15], 34.6 µM; in series [16], 37.2 µM. Further, the result in series [7], in series [9], in series [13] and in [17] was inactive.
Consider `O=C(O)c1ccc2cc(CCCC3CCCC3)ccc2c1`, for which the Activity came to 38.4% in [1]; 61.9% in series [2]; 175% in [4]; 161% in series [6]; 105% in [8]; 136% in series [10]. Further, the Activity worked out at 171% in series [12] and 65.6% in [14]. The solubility result in series [3] is listed as “Soluble”. Moreover, the EC50 in series [5] is 34.7 µM; in series [11], 7.5 µM; in series [15], 27 µM; in [16] it was 22.4 µM. In addition, the result in series [7], in series [9], in series [13] and in series [17] was inactive.
Take `O=C(O)c1cc2cc(/C=C/c3ccc([N+](=O)[O-])cc3)ccc2cc1O`: the Activity stood at 54.1% in [18]; 48.4% in [19]; 53.2% in series [4]; 34.4% in [6]; 55.9% in [20]; 47.4% in series [10]. Also, the Activity in series [12] is 43.3%; in series [24], 72.3%. In addition, the solubility entry in series [3] was “Soluble”. Further, the IC50 in [21] was found to be 2.9 µM; in [22], 11.1 µM; in [23], 6.5 µM; in series [25], 5.8 µM.
Turning to `O=C(O)c1cc2cc(-c3ccccc3)ccc2cc1O`, the Activity worked out at 71.5% in [18]; 56.8% in [19]; 49.9% in series [4]; 26.1% in series [6]; 106% in series [20]; 28.4% in series [10]. In addition, the Activity came to 26.1% in series [12] and 98.6% in [24]. Besides, the solubility entry in series [3] is recorded as “Soluble”. The IC50 in series [21] came to 49.6 µM; in series [22] it was 97.8 µM; in series [23], 41.8 µM; in series [25] it was 11 µM.

The term EC50 denotes the concentration at which the effect is half-maximal. One may read the IC50 as the point on the concentration scale where inhibition reaches its midpoint.

For the origin of these results see ChEMBL document CHEMBL4422636, “Investigation of the structural requirements for N-methyl-D-aspartate receptor positive and negative allosteric modulators based on 2-naphthoic acid” (Eur J Med Chem, 2019).
